According to the array DNA melting data of Ke et al. (doi:10.1101/2024.01.08.574731):

Experiments:
[1] = melting temperature; fluorescence melt of hairpins on a sequencing array, two-state fit, raised by 9.35 °C to match UV melts; conditions: sodium 0.088 M
Procedure, shortened: (§1)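 Folding enthalpy and melting temperature come from bootstrapped two-state fits to Cy3 fluorescence of library hairpins carrying annealed Cy3 and quencher oligos on a sequenced MiSeq flow cell. Imaging was done in 50 mM Na-HEPES pH 8.0, 25 mM NaCl, stepping by 2.5 °C up to 60 °C, and signals were normalised to pre-quench Cy3 and to control constructs. Results of four replicates were combined by inverse variance, and fitted temperatures were raised by 9.35 °C to match UV melts.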

[2] = folding enthalpy; higher = less favourable; fluorescence melt of hairpins on a sequencing array, two-state fit; conditions: sodium 0.088 M
Procedure, shortened: as §1

Sequence	Tm [1] [°C]	folding enthalpy [2] [kcal/mol]
GAGGACACGAAAGTGCTC (((..(((....))))))	35.9	-14.4
GAGGACCGAAAGGTACTC (((.(((....))).)))	64.9	-33.4
GAGGACCGAAAGGTGCTC (((.(((....))).)))	60.4	-32.2
GAGGACGAAAGTCACTC ((((((....))).)))	43.1	-17.9
GAGGACGAAAGTCGCCTC ((((((....)))..)))	38.9	-14.9
GAGGACGAAAGTCTCTC ((((((....))).)))	46.5	-18
GAGGACGAAAGTCTTCTC ((((((....)))..)))	48	-23
GAGGACGGAAACATCCTC (((((.(....).)))))	38.3	-26.7
GAGGACGGAAACGCCCTC ((((.((....)).))))	51.7	-47.2
GAGGAGGGAAACCTCTTC ((.((((....)))).))	47.8	-27.7
GAGGATGAAAATCCTC ((((((....))))))	54.7	-37
GAGGATGGAAACACCCTC ((((.((....)).))))	38.1	-32.6
GAGGCAACGAAAGTTCTC (((..(((....))))))	24.4	-11.3
GAGGCACGAAAGTGCTC (((.(((....))))))	45.9	-9.34
GAGGCAGGAAACCGCCTC (((((.(....).)))))	54.9	-33.2
GAGGCCGAAAGGCAGCTC ((((((....)))..)))	50.6	-13.7
GAGGCCGAAAGGCCCCTC ((((((....)))..)))	49.7	-9.61
GAGGCCGAAAGGCTACTC ((((((....)))..)))	42.9	-11.7
GAGGCCGAAAGGCTGCTC ((((((....)))..)))	45.9	-12.1
GAGGCCGGAAACGACCTC ((((.((....)).))))	52.9	-44.9
GAGGCGGGAAACCACCTC ((((.((....)).))))	49.1	-36.9
GAGGCGGGAAACCGCCCC (.(((((....))))).)	46.4	-7.11
GAGGCTGCGAAAGCACTC (((..(((....))))))	34.3	-11.2

Sequence	Tm [1] [°C]	folding enthalpy [2] [kcal/mol]
GAGGGACCGAAAGGTCTC (((..(((....))))))	38.3	-11.6
GAGGGACGAAAGTCGCTC (((.(((....))).)))	65.6	-34.3
GAGGGAGAAATCCCTC ((((((....))))))	53.8	-36
GAGGGCGAAAGCCACCTC ((((((....)))..)))	38.1	-11
GAGGGCGAAAGCCGGCTC ((((((....)))..)))	51	-12.1
GAGGGCGGAAACACCCTC (((((.(....).)))))	49.6	-33.7
GAGGGGACGAAAGTCCTC (((..(((....))))))	41.2	-8.85
GAGGGGCCGAAAGGCCTC (((..(((....))))))	46.4	-7.41
GAGGGGGGAAACCTCCTC ((((.((....)).))))	51.4	-33.7
GAGGGTCCGAAAGGACTC (((..(((....))))))	41.3	-9.51
GAGGGTGGAAACGCCTTC ((.((.(....).)).))	34.1	-25.7
GAGGGTGGAAACGCTCTC (((.(.(....).).)))	49.4	-20.3
GAGGTACGAAAGTAACTC (((.(((....))).)))	54.1	-38.6
GAGGTAGGAAACTGCCTC ((((.((....)).))))	49.9	-37.1
GAGGTCCGAAAGGAACTC (((.(((....))).)))	61.5	-40.6
GAGGTCGGAAACAACCTC (((((.(....).)))))	41.2	-28.8
GAGGTCGGAAACGGTCTC (((..((....))..)))	39.6	-23.4
GAGGTGCGAAAGCAACTC (((.(((....))).)))	66.5	-26.2
GAGGTTGAAAAACCTC ((((((....))))))	58.2	-32.6
GAGGTTGGAAACAACCTC (((((((....)))))))	65.8	-43.3
GAGGTTGGAAACAGCCTC ((((.((....)).))))	50.1	-32.4
GAGGTTGGAAACAGCTTC ((.(.((....)).).))	39.9	-36
GAGGTTGGAAACGATCTC (((.(.(....).).)))	29.5	-17.3

Sequence	Tm [1] [°C]	folding enthalpy [2] [kcal/mol]
GAGTAACGAAAGTTCTC (((.(((....))))))	37.1	-21.9
GAGTACCGAAAGGTCCTC (((.(((....))).)))	45.3	-25.2
GAGTACCGAAAGGTCTC (((.(((....))))))	48.7	-21.6
GAGTACGAAAGTAGCCTC ((((((....)))..)))	27.3	-11.8
GAGTACGAAAGTAGCTC ((((((....))).)))	37.5	-23.3
GAGTACGGAAACGTACTC (((((((....)))))))	64	-42.5
GAGTAGAAATACTC (((((....)))))	36.5	-16.7
GAGTAGACGAAAGTCCTC (((..(((....))))))	32.8	-14.1
GAGTAGCCGAAAGGCCTC (((..(((....))))))	38.4	-10.7
GAGTAGCGAAAGCTCCTC (((.(((....))).)))	39.5	-20
GAGTAGCGAAAGCTCTC (((.(((....))))))	46.2	-17.8
GAGTAGGGAAACCTACCC (.(((((....))))).)	35.1	-15.4
GAGTAGGGAAACCTATTC ((.((((....)))).))	32.5	-25.5
GAGTATGAAAATACTC ((((((....))))))	50.3	-36.5
GAGTCAGGAAACTGGCTC (((.(((....))).)))	54.1	-43.1
GAGTCCCGAAAGGGCCTC (((.(((....))).)))	52.4	-26.6
GAGTCCCGAAAGGGCTC (((.(((....))))))	59.5	-25.5
GAGTCCGAAAGGAATCTC ((((((....)))..)))	50.2	-18.8
GAGTCCGAAAGGACCCTC ((((((....)))..)))	43.5	-10.3
GAGTCCGAAAGGAGGCTC ((((((....)))..)))	47.4	-20.7
GAGTCCGAAAGGATGCTC ((((((....)))..)))	40.5	-16.9
GAGTCCGAAAGGATTCTC ((((((....)))..)))	50.6	-24.4
GAGTCGCGAAAGCGCCTC (((.(((....))).)))	54.8	-23.7

Sequence	Tm [1] [°C]	folding enthalpy [2] [kcal/mol]
GAGTCGCGAAAGCGTCTC (((.(((....))).)))	54.7	-22.3
GAGTCGGCGAAAGCCCTC (((..(((....))))))	25.6	-9.6
GAGTCTCCGAAAGGACTC (((..(((....))))))	39	-21.8
GAGTGAACGAAAGTTCTC (((..(((....))))))	29.9	-11.3
GAGTGACGAAAGTCCTC (((.(((....))))))	47.9	-19.5
GAGTGAGGAAACTTACTC ((((.((....)).))))	38.1	-28
GAGTGCGAAAGCAACCTC ((((((....)))..)))	37.7	-13.5
GAGTGCGAAAGCAAGCTC ((((((....)))..)))	43.6	-14.2
GAGTGCGAAAGCAGTCTC ((((((....)))..)))	58.1	-23.7
GAGTGCGAAAGCATCTC ((((((....))).)))	52.1	-21
GAGTGCGGAAACACACCC (.(((.(....).))).)	28.1	-15.5
GAGTGCGGAAACGCGTTC ((..(((....)))..))	34.3	-13
GAGTGCGGAAACGTGCTC (((..((....))..)))	49.5	-38
GAGTGGGGAAACCCACTC (((((((....)))))))	67.7	-29.8
GAGTGGGGAAACCTGCTC (((..((....))..)))	39.8	-26.6
GAGTGTCCGAAAGGACTC (((..(((....))))))	31.9	-8.71
GAGTGTGGAAACACATTC ((.((((....)))).))	42.5	-17.6
GAGTTACGAAAGTACCTC (((.(((....))).)))	40.3	-24.6
GAGTTCCGAAAGGAGCTC (((.(((....))).)))	57.1	-37
GAGTTCCGAAAGGATCTC (((.(((....))).)))	47.3	-29.3
GAGTTCGGAAACGAACTC (((((((....)))))))	67.3	-39.4
GAGTTCGGAAACGAATTC ((.((((....)))).))	44	-30.8
